Test results taken from PMC3346673 (Toxicological and environmental chemistry, 2012).
Where “and” joins values, the source holds several entries; their conditions need not be identical. Equal values may be shown once. Read-outs that look alike come from different tables or passages of the source.

Columns and labels:
rats = assay: 28 day repeated oral dose toxicity study with clinical chemistry and hematology; type: in vivo, rat (Wistar); conditions: for Ca^2+ / Cl^− / HCT / HGB / K^+ / Mg^2+ / Na^+ / Phosphorus / RBC: mean
Summary of the method: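 Male and female Wistar rats, 10 of each sex per group, gavaged daily for 28 days with the test compound suspended in corn oil at 0, 0.1, 0.5 or 1.0 g kg−1 body weight day−1.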

[1] = Oxygen radical absorbance capacity; conditions: Trolox equivalency
[2] = Metabolic profiling with human liver microsomes; type: in vitro ADME; conditions: incubation with human liver microsomes, MS identification
Summary of the method: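 Test compound incubated with human or rat liver microsomes. Products separated by HPLC and identified by electrospray MS and MS:MS, using information-dependent acquisition on the parent ion, enhanced product ion scans, and linear ion trap scanning of trapped fragments.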

[3] = Plasma clearance after intravenous dosing; type: in vivo, rat (Sprague-Dawley)
Summary of the method: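 Male Sprague-Dawley rats received 1 mg kg−1 test compound intravenously. Plasma levels were measured by the biodistribution LC-MS:MS method: heparinised, chilled plasma, DTT reduction, then reversed-phase ammonium formate/acetonitrile gradient with ESI MRM detection.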

[4] = Biodistribution of NBMI in plasma and tissues after oral gavage; type: in vivo, rat (Sprague Dawley); conditions: for concentration at 1 h / concentration at 2 h / concentration at 8 h / concentration at 24 h: male, Sprague Dawley, rat, 100 mg kg^−1
Summary of the method: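 Twelve-hour-fasted male Sprague-Dawley rats were gavaged with 100 mg kg−1 test compound in corn oil, three per time point. Jugular-cannula blood was taken at 1, 2, 8 and 24 h into heparin and spun at 4°C; tissues were excised and weighed. Samples were DTT-reduced, then analysed by LC-MS:MS: Synergi Polar RP column, ammonium formate pH 3.5/acetonitrile gradient, ESI MRM.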

rats injected with HgCl2 = type: in vivo, rat (Harlan Sprague-Dawley); conditions: for mercury concentration in feces / mercury concentration in urine: 5 day collection, mean ± SEM
Summary of the method: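 Mature male Harlan Sprague-Dawley rats (389–397 g), four groups of six, housed in pairs. HgCl2 was given sc at 4.06 mg kg−1 in saline under brief isoflurane. Test compound (42.3 mg kg−1, DMSO plus PBS) was given sc 20–30 min later. Non-recipients got saline, so each rat had two injections. Rats were weighed before treatment and before day-6 sacrifice; organs were blotted and weighed. Behaviour was recorded.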

[5] = Solubility and stability of NBMI and its Hg complex; type: physicochemical
[6] = system: aortic endothelial membranes in culture; conditions: aortic endothelial membranes in culture ref Secor et al. 2011; cited from earlier work
[7] = 0.1, 0.5 and 1.0 g kg^−1 day^−1 gavage, 28 days
[8] = females, 100 mg kg^−1, end of 28 day daily dosing
[9] = females, 500 mg kg^−1, end of 28 day daily dosing
[10] = females, 1000 mg kg^−1, end of 28 day daily dosing
[11] = males, 100 mg kg^−1, end of 28 day daily dosing
[12] = males, 500 mg kg^−1, end of 28 day daily dosing
[13] = males, 1000 mg kg^−1, end of 28 day daily dosing
[14] = iv 1 mg kg^−1, individual rats 1-3
[15] = iv 1 mg kg^−1, plasma, individual rats 1-3
[16] = Group 2 NBMI only, sc 42.3 mg kg^−1, mean ± St Dev
[17] = Group 4 HgCl2 (4.06 mg kg^−1 sc) + NBMI (42.3 mg kg^−1 sc), mean ± St Dev

## O=C(NCCS)c1cccc(C(=O)NCCS)c1 [NBMI, N,N′-bis(2-mercaptoethyl)isophthalamide]
rats; [7]
  deaths and clinical signs: No deaths or abnormal weight loss, ataxia, loss of appetite
  microscopic and histological analysis of organs: None of their organs displayed changes indicating toxic effects
  spleen finding: mild to moderate B-cell proliferation
rats; [8]
  Ca^2+: 10.78 mg/dL
  Cl^−: 103 meq L^−1
  HCT: 43.7%
  HGB: 15.2 gm DL^−1
  K^+: 4.81 meq L^−1
  Mg^2+: 2.64 meq L^−1
  Na^+: 142 meq L^−1
  Phosphorus: 7.82 mg/dL
  RBC: 8.0 mill UL^−1
rats; [9]
  Ca^2+: 10.89 mg/dL
  Cl^−: 105 meq L^−1
  HCT: 42%
  HGB: 15 gm DL^−1
  K^+: 5.08 meq L^−1
  Mg^2+: 2.72 meq L^−1
  Na^+: 143 meq L^−1
  Phosphorus: 8.15 mg/dL
  RBC: 8.0 mill UL^−1
rats; [10]
  Ca^2+: 10.84 mg/dL
  Cl^−: 105 meq L^−1
  HCT: 40%
  HGB: 14 gm DL^−1
  K^+: 4.89 meq L^−1
  Mg^2+: 2.82 meq L^−1
  Na^+: 144 meq L^−1
  Phosphorus: 8.49 mg/dL
  RBC: 7.6 mill UL^−1
rats; [11]
  Ca^2+: 10.64 mg/dL
  Cl^−: 105 meq L^−1
  HCT: 46.2%
  HGB: 15.6 gm DL^−1
  K^+: 4.83 meq L^−1
  Mg^2+: 2.58 meq L^−1
  Na^+: 143 meq L^−1
  Phosphorus: 8.23 mg/dL
  RBC: 8.7 mill UL^−1
rats; [12]
  Ca^2+: 10.6 mg/dL
  Cl^−: 104 meq L^−1
  HCT: 45.1%
  HGB: 15.2 gm DL^−1
  K^+: 5.03 meq L^−1
  Mg^2+: 2.62 meq L^−1
  Na^+: 144 meq L^−1
  Phosphorus: 8.42 mg/dL
  RBC: 8.3 mill UL^−1
rats; [13]
  Ca^2+: 10.53 mg/dL
  Cl^−: 106 meq L^−1
  HCT: 45.5%
  HGB: 15.5 gm DL^−1
  K^+: 5.15 meq L^−1
  Mg^2+: 2.56 meq L^−1
  Na^+: 143 meq L^−1
  Phosphorus: 8.84 mg/dL
  RBC: 8.5 mill UL^−1
[1]
  ORAC score: 199,000 Trolox units 100g^−1
[2]
  metabolites detected: only two NBMI modified structures
[3]; iv 1 mg kg^−1
  clearance relative to liver blood flow of a typical rat (3.3 L hr^−1 kg^−1): approximately 30%
[3]; iv 1 mg kg^−1, 0.083 hr, individual rats 1-3
  Plasma concentration: 535 ng/mL and 423 ng/mL
[3]; iv 1 mg kg^−1, 0.25 hr, individual rats 1-3
  Plasma concentration: 320 ng/mL and 254 ng/mL
[3]; iv 1 mg kg^−1, 0.5 hr, individual rats 1-3
  Plasma concentration: 228 ng/mL and 203 ng/mL
[3]; iv 1 mg kg^−1, 1 hr, individual rats 1-3
  Plasma concentration: 155 ng/mL and 124 ng/mL
[3]; iv 1 mg kg^−1, 3 hr, individual rats 1-3
  Plasma concentration: 84.1 ng/mL and 63.1 ng/mL
[3]; iv 1 mg kg^−1, 6 hr, individual rats 1-3
  Plasma concentration: 32.7 ng/mL and 28.9 ng/mL
[3]; iv 1 mg kg^−1, 24 hr, individual rats 1-3
  Plasma concentration: 6.6 ng/mL and 8.84 ng/mL and 3.7 ng/mL
[3]; [14]
  Co, maximum plasma concentration extrapolated to t=0: 633 ng/mL and 691 ng/mL and 545 ng/mL
  Vss, steady state volume of distribution: 7.2 L/kg and 7.3 L/kg
[3]; iv 1 mg kg^−1, mean
  Co, maximum plasma concentration extrapolated to t=0: 623 ng/mL
[3]; [15]
  CL, clearance: 15.2 mL/min/kg and 21 mL/min/kg
  t1/2, half-life: 7.28 h and 5.42 h
[3]; male, Sprague-Dawley, rat, plasma, iv, 1 mg kg^−1, Plasma concentration, iv 1 mg kg^−1, 24 hr, mean
  concentration at 24 hr: 6.38 ng/mL
[3]; male, Sprague-Dawley, rat, plasma, iv, 1 mg/kg, CL, clearance, iv 1 mg kg^−1, plasma, mean
  clearance: 16.8 mL/min/kg
[3]; male, Sprague-Dawley, rat, plasma, iv, 1 mg/kg, Vss, steady state volume of distribution, iv 1 mg kg^−1, mean
  Vd: 6.7 L/kg
[3]; male, Sprague-Dawley, rat, plasma, iv, 1 mg/kg, t1/2, half-life, iv 1 mg kg^−1, plasma, mean
  half-life: 6.18 h
[4]; bone marrow, po
  concentration at 1 h: 12.5 ± 7.4 ng/g
  concentration at 2 h: 65.7 ± 51.6 ng/g
  concentration at 8 h: 6.88 ± 0.62 ng/g
  concentration at 24 h: 3.76 ± 0.77 ng/g
[4]; brain, po
  concentration at 1 h: 6.1 ± 2.6 ng/g
  concentration at 2 h: 51.8 ± 43.9 ng/g
  concentration at 8 h: 2.57 ± 0.34 ng/g
  concentration at 24 h: 2.09 ± 0.41 ng/g
[4]; kidney, po
  concentration at 1 h: 61.3 ± 42.7 ng/g
  concentration at 2 h: 145 ± 89.9 ng/g
  concentration at 8 h: 45.1 ± 3.4 ng/g
  concentration at 24 h: 36.9 ± 3.7 ng/g
[4]; liver, po
  concentration at 1 h: 165 ± 144 ng/g
  concentration at 2 h: 272 ± 274 ng/g
  concentration at 8 h: 23.3 ± 2.2 ng/g
  concentration at 24 h: 14.2 ± 2.3 ng/g
[4]; plasma, po
  concentration at 1 h: 588 ± 90 ng/mL
  concentration at 2 h: 883 ± 216 ng/mL
  concentration at 8 h: 391 ± 14 ng/mL
  concentration at 24 h: 118 ± 29 ng/mL
[4]; small intestine, po
  concentration at 1 h: 7430 ± 3200 ng/g
  concentration at 2 h: 8530 ± 5320 ng/g
  concentration at 8 h: 1560 ± 826 ng/g
  concentration at 24 h: 1040 ± 396 ng/g
[4]; spleen, po
  concentration at 1 h: 12.1 ± 5.2 ng/g
  concentration at 2 h: 153 ± 129 ng/g
  concentration at 8 h: 16.8 ± 1.5 ng/g
  concentration at 24 h: 12.7 ± 2.7 ng/g
[4]; subcutaneous fat, oral
  concentration at 1 h: 420 ± 419 ng/g
  concentration at 2 h: 683 ± 531 ng/g
  concentration at 8 h: 17.3 ± 7.4 ng/g
  concentration at 24 h: 7 ± 0.7 ng/g
[4]; oral gavage
  clearance from the body from peak values within 24 hours of ingestion: about 90%
[4]; post ingestion, oral gavage
  time of highest concentration in plasma and all tissues: 2 h
Rats injected with HgCl2; [16]
  Body Mass Post Treatment: 374.4 ± 27.7 g
  Organ Mass Brain (Post Treatment): 1.85 ± 0.04 g
  Organ Mass Kidney (Post Treatment): 2.80 ± 0.56 g
  Organ Mass Liver (Post Treatment): 11.7 ± 1.8 g
Rats injected with HgCl2; Group 4 Hg + NBMI versus Hg Only
  clinically observed toxic effects: exhibited no signs of discomfort
Rats injected with HgCl2; [17]
  Body Mass Post Treatment: 356.9 ± 46.8 g
  Organ Mass Brain (Post Treatment): 1.88 ± 0.10 g
  Organ Mass Kidney (Post Treatment): 3.88 ± 0.69 g
  Organ Mass Liver (Post Treatment): 11.0 ± 2.1 g
Rats injected with HgCl2; Hg and NBMI group
  mercury concentration in feces: 23447±4877 Ppb
  mercury concentration in urine: 242±52.7 Ppb
Rats injected with HgCl2; NBMI Only group
  mercury concentration in feces: 110±30 Ppb
  mercury concentration in urine: 0.30±0.1 Ppb
Rats injected with HgCl2; single sc dose of NBMI, organs 5-6 days after injection
  effect on organ mercury levels: did not reduce the mercury levels in the organs
[5]
  solubility in 95% ethanol or dimethylsulfoxide (DMSO): readily dissolves
  solubility in water: water insoluble
[6]
  prevention of damage induced by mercury exposure: very effective prevention of the damage induced by mercury exposure
  toxicity on membrane integrity: no toxicity on membrane integrity
